According to PubChem BioAssay:
Records with an inconclusive call do not appear.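 The calls were made as follows, unless noted: active = viability at or below 27.92% in each of two runs, the all-compound median minus 4 SD; inconclusive = no clear call, values can overlap the other calls; inactive = the rest.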

What was measured:
[1] = S. cerevisiae growth inhibition in permissive medium (OD615), pilot counter-assay for S. cerevisiae lifespan shortening project, permissive growth control (AID 705;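 active = growth inhibition above 25% in both replicates, a cutoff set 3 SD above the mean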); settings: OD615, 24 h, at 10 µM, stronger effect = higher value
Procedure, shortened: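 System: engineered DeaD yeast; Medium: permissive raffinose/galactose medium; Compound dosing: 10 µM single dose, 0.25% DMSO; Incubation: 4 h cell pre-growth, 24 h exposure at 30 °C; Technique: OD at 615 nm; Evaluation: growth inhibition from lowered OD615 after 24 h.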

[2] = S. cerevisiae growth inhibition in restrictive medium, OD615, pilot screen, restrictive growth control, yeast lifespan reduction project (AID 706;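 active = growth inhibition above a set limit, 3 SD over mean compound inhibition, in both replicates, cut at about 43% in these data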;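 also: modified DeaD lifespan yeast strain shifted to restrictive glucose medium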); settings: OD615, 48 h, at 10 µM, stronger effect = higher value
Procedure, shortened: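 Material: modified S. cerevisiae; buffer or medium: CSMM-D glucose medium; doses: one concentration, 10 µM final, 0.25% DMSO; incubation: 48 h compound exposure at 30 °C; detection: optical density at 615 nm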

[3] = doxorubicin toxicity protection in MRP-1 cells – H69AR cells, CellTiter-Glo, duplicate, MRP-1 activator project, pilot screen (AID 807;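 active = viability increase at or above a cutoff of the median across tested compounds plus 3 SD, cut at about 8.5% in these data, passing the limit was not always enough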;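 also: compound pretreatment 18-22 h then 72 h combined with doxorubicin; 0% = doxorubicin alone and 100% = vehicle without doxorubicin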); settings: H69AR viability with doxorubicin, CellTiter-Glo luminescence; at 10 µM; stronger effect = higher value
[4] = viability of PTEN-null HCT116 cells – cell-based, HCT116 clonal line, CellTiter-Glo, pilot screen (AID 824); settings: HCT116 PTEN-deleted viability, 60 h, at 10 µM, stronger effect = lower value;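 also: 0% = 20 µM Hyamine control and 100% = vehicle cell control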
[5] = RAM pathway blockade in budding yeast – dse1pr::URA3 reporter, 5-FOA selection, pilot screen (AID 869;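 active = inhibition over a set limit, the all-compound mean plus 3 SD, in both replicate runs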;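 also: 0% = DMSO wells with no growth and 100% = 10 µM 1-NA-PP1 with full growth; RAM network block rescues cells from 5-FOA so hits raise OD615 growth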); settings: S. cerevisiae dse1pr::URA3 5-FOA growth, OD615, 2 d; at 10 µM; stronger effect = higher value; strain carries analog-sensitive mutant Cbk1 kinase
[6] = RAM signaling pathway blockade in yeast – S. cerevisiae, Pdr1DBD-CYC8 efflux-inhibited sensitized strain, primary screen (AID 1298;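 active = RAM network inhibition above 8.4% in each of two replicates, 3 SD over the compound average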;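 also: 0% = DMSO untreated cells without growth and 100% = 10 µM 1-NA-PP1 full growth; higher means more yeast growth rescued from 5-FOA killing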); settings: S. cerevisiae cbk1-as DSE1-URA3 strain, 5-FOA growth OD615, 2 d; at 50 µM; stronger effect = higher value

C#CCN1C(=O)C(O)(CC(=O)c2ccc3c(c2)OCCO3)c2ccccc21 (stereo not given)
inactive: growth inhibition [1] -19% | growth inhibition [2] -18.4% | viability increase [3] -2.81% | viability [4] 49.2% | inhibition [5] 0.74% | RAM network inhibition [6] 6.75%

Cc1noc(C)c1C(=O)NCCCc1ccccc1
inactive: growth inhibition [1] -4.23% | growth inhibition [2] -7.88% | viability increase [3] -1.07% | viability [4] 103% | inhibition [5] 0.62% | RAM network inhibition [6] 0.21%

Cn1c(C(=O)NCCCN2CCN(c3ccccc3F)CC2)cc2c(=O)n(C)c3ccccc3c21
inactive: growth inhibition [1] -3.28% | growth inhibition [2] -4.87% | viability increase [3] -8.02% | viability [4] 54.9% | inhibition [5] 0.6% | RAM network inhibition [6] 0.96%

O=C(c1ccc(CN2CCOCC2)cc1)N1CCC(Cc2ccccc2)CC1
inactive: growth inhibition [1] -5.94% | growth inhibition [2] -3.29% | viability increase [3] -0.71% | viability [4] 93.1% | inhibition [5] 1.29% | RAM network inhibition [6] 9.1%

CCOc1c(Br)cc(C(N)=O)cc1OC
inactive: growth inhibition [1] 5.05% | growth inhibition [2] -3.4% | viability increase [3] -2.49% | viability [4] 101% | inhibition [5] 0.87% | RAM network inhibition [6] 2.56%
